This note sets out measurements from ChEMBL document CHEMBL3875191, “Enhanced potency of bivalent small molecule gp41 inhibitors” (Bioorg Med Chem, 2017).

The nature of series [1]: (§1) Inhibition of HIV1 gp41-induced cell-cell fusion between HXB2 viral envelope expressing human HL2/3 cells to CXCR4-tropic expressing TZM-bl cells after 6 hrs by LTR luciferase reporter gene assay. The series is classed as cell-based. Conditions: Human immunodeficiency virus 1, HL2/3, 6 h. The gist of the method: (§2)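 TZM-bl target cells (CD4, CCR5, CXCR4; HIV-1 LTR-driven firefly luciferase) at 25,000/well, cultured overnight, then given serially diluted inhibitor. 50,000 HL2/3 effector cells (HXB2 Env, Tat, Rev) were added and fusion ran 6 h in reduced-serum medium with 1% DMSO final. Luciferase was read, with 1% DMSO controls with and without HL2/3, in triplicate.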
Background: A reporter such as luciferase makes a cellular process visible.

The nature of series [2]: (§3) Inhibition of HIV1 Ba-L gp41-induced virus-cell fusion between HIV1 Ba-L to MAGI cells expressing CCR5-tropic treated 3 hrs post infection measured after 48 hrs by beta-galactosidase based chemiluminescence assay. Conditions: Human immunodeficiency virus 1, Ba-L.
The subject of series [3] is MAGI. Described as §3. Conditions: Human immunodeficiency virus 1.
The nature of series [4]: (§4) Inhibition of HIV1 3B gp41-induced virus-cell fusion between HIV1 3B to MAGI cells expressing CXCR4-tropic treated 3 hrs post infection measured after 48 hrs by beta-galactosidase based chemiluminescence assay. Conditions: Human immunodeficiency virus 1, 3B.
The test system of series [5] is MAGI. Described as §4. Conditions: Human immunodeficiency virus 1.
Series [6] is described as follows: Cytotoxicity against human HL2/3 cells assessed as decrease in cell viability by alamar blue/presto blue assay. The series is classed as toxicity, cell-based. Summed up: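 Cell viability read with resazurin reagent (Alamar Blue or Presto Blue) under the same culture conditions as cell-cell fusion. TZM-bl targets (25,000/well, cultured overnight) with serially diluted compound, plus 50,000 HL2/3 effectors/well. 6 h in reduced-serum medium, 1% DMSO final.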
(The colour change of resazurin is a common sign of viable cells or microbes.)

Series [7] in a line: Inhibition of fluorescently labeled C-terminal HR2 probe peptide binding to wild type HIV-1 Fe(env2.0)3 peptide model of gp41 hydrophobic pocket at compound to protein ratio of 1:1 by fluorescence assay. Set-up: species or system Human immunodeficiency virus 1.
Series [8] can be described thus: Inhibition of fluorescently labeled C-terminal HR2 probe peptide binding to wild type HIV-1 Fe(env2.0)3 peptide model of gp41 hydrophobic pocket assessed as inhibition constant for first binding interaction at compound to protein ratio of 1:2 by fluorescence assay. The arrangement: species or system Human immunodeficiency virus 1.
The nature of series [9]: Inhibition of fluorescently labeled C-terminal HR2 probe peptide binding to wild type HIV-1 Fe(env2.0)3 peptide model of gp41 hydrophobic pocket assessed as inhibition constant for second binding interaction at compound to protein ratio of 1:2 by fluorescence assay. The arrangement: species or system Human immunodeficiency virus 1.
Series [10] deals with Human immunodeficiency virus 1. In words: Binding affinity to wild type HIV-1 Fe2(env2.0)3 peptide model of gp41 hydrophobic pocket at compound to peptide ratio of 1:1 by surface plasmon resonance assay. Summed up:
(§5)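 CM5 chip activated with EDC/NHS then PDEA; FeII(envC)3 (bpy-HR1 peptide ending in D-Cys, 5 µM in 25 mM Tris-acetate pH 7.0) coupled by disulfide. Blocked with L-cysteine, then washed with 1 mM ferrous ammonium sulfate. Reference surface lacked receptor. Analytes run at 0.098–50 µM in 20 mM Hepes, 150 mM NaCl, pH 7.0, 1% DMSO. Association 60 s, dissociation 300 s, DMSO bracketing. Kinetics fit to Langmuir 1:1 and 1:2 models.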

The nature of series [11]: Ratio of Kd for wild type HIV-1 Fe2(env2.0)3 peptide model of gp41 hydrophobic pocket assessed as dissociation constant for first binding interaction to Ka for wild type HIV-1 Fe2(env2.0)3 peptide model of gp41 hydrophobic pocket assessed as association constant for first binding interaction. The arrangement: species or system Human immunodeficiency virus 1.
Series [12] deals with HL2/3. The series is described as §1. The format is cell-based. Conditions: Human immunodeficiency virus 1. Summed up:
as §2

In series [13] the test system is Human immunodeficiency virus 1. In words: Binding affinity to wild type HIV-1 HXB2 Fe2(env2.0)3 peptide model of gp41 hydrophobic pocket at <10 uM by surface plasmon resonance assay. The gist of the method:
as §5
(In general: SPR reads the build-up and loss of mass on a sensor chip optically.)

Series [14] relates to Human immunodeficiency virus 1. In words: Binding affinity to wild type HIV-1 HXB2 Fe2(env2.0)3 peptide model of gp41 hydrophobic pocket at >10 uM by surface plasmon resonance assay. The gist of the method:
as §5

Active and inactive are the calls of the source. No cut-off for these calls is given here.

For `O=C(CCC(=O)Nc1ccc(C(=O)N[C@@H](Cc2c[nH]c3ccccc23)C(=O)O)cc1OCCc1c[nH]c2ccccc12)NCCOCCOCCOCCNC(=O)CCC(=O)Nc1ccc(C(=O)N[C@@H](Cc2c[nH]c3ccccc23)C(=O)O)cc1OCCc1c[nH]c2ccccc12`, the figures for the IC50 in series [1], in series [2] and in series [4] were 0.6 µM, 3.6 µM and 3.8 µM, respectively. In addition, the IC90 in series [3] was above 100 µM; in series [5] it was 70 µM. Moreover, in [6], the half-maximal cytotoxic concentration (CC50) is above 100 µM. In addition, the Ki in series [7] was 1 to 2.3 µM; in [8], 20 µM; in [9], 0.2 µM. Also, the RUmax in series [10] was determined as 160. Besides, the equilibrium dissociation constant (Kd) in series [11] came out at 32 µM.

As for `Nc1ccc(C(=O)N[C@@H](Cc2c[nH]c3ccccc23)C(=O)O)cc1OCc1ccc(Cl)cc1`, in series [1], half-maximal inhibition (IC50) was put at 24 µM. Moreover, in series [6], the half-maximal cytotoxic concentration (CC50) is above 50 µM. Also, in series [7], the inhibition constant (Ki) is 15 µM. For the same compound, the RUmax in [10] is 56.

Take `O=C(CCC(=O)Nc1ccc(C(=O)N[C@@H](Cc2c[nH]c3ccccc23)C(=O)O)cc1OCc1ccc(Cl)cc1)NCCOCCOCCOCCNC(=O)CCC(=O)Nc1ccc(C(=O)N[C@@H](Cc2c[nH]c3ccccc23)C(=O)O)cc1OCc1ccc(Cl)cc1`: the IC50 in series [1] came out at 0.4 µM; in [4] it was 5.1 µM. For the same compound, the half-maximal cytotoxic concentration (CC50) in series [6] is above 100 µM. In addition, the Ki in series [7] lay within 5.3 to 8.5 µM. In series [10], the RUmax was 157. For the same compound, the Kd in series [11] stood at 43 µM.

On to `O=C(CCc1c[nH]c2ccccc12)NCCCCCC(=O)Nc1ccc(C(=O)N[C@@H](Cc2c[nH]c3ccccc23)C(=O)O)cc1OCc1ccc(Cl)cc1`, for which the figures for the IC50 in [1], in series [2] and in series [4] were 2.2 µM, 13 µM and 14.3 µM, respectively. In addition, the IC90 worked out at 26.5 µM in series [3] and 27.1 µM in series [5]. The 50% cytotoxic concentration (CC50) in [6] is above 100 µM. In addition, the Ki in series [7] came out at 3.4 µM. Moreover, the RUmax in series [10] was found to be 93.

Consider `O=C(CCc1c[nH]c2ccccc12)NCCCCCC(=O)Nc1ccc(C(=O)N[C@@H](Cc2c[nH]c3ccccc23)C(=O)O)cc1OCCc1c[nH]c2ccccc12`, for which the concentration for half-maximal inhibition (IC50) in series [1] turned out to be 1.3 µM; in series [2] it was 13.7 µM; in series [4] it was 17.3 µM. Further, the 90% effect concentration (IC90) in series [3] turned out to be 31.1 µM; in [5] it was 30.5 µM. The cytotoxic concentration (CC50) in series [6] was above 100 µM. In addition, in series [7], the Ki stood at 1.2 µM. Moreover, in series [10], the RUmax came out at 95.

Consider `Nc1ccc(C(=O)N[C@@H](Cc2c[nH]c3ccccc23)C(=O)O)cc1OCCc1c[nH]c2ccccc12`, for which the figures for the IC50 in [1], in [2] and in series [4] were 22 µM, above 50 µM and above 50 µM, respectively. The concentration for an effect of 90% (IC90) in [12] was 80 µM; in series [3], above 50 µM; in series [5], above 50 µM. Besides, the CC50 in [6] is above 50 µM. Further, the Ki in series [7] was 7.2 µM. The RUmax in [10] came to 59. The outcome in series [13] and in series [14] was Active.

What is called IC50 is the concentration needed to halve the response being measured. Low values mean greater potency, high ones weaker potency. For orientation: IC90 means the concentration at which the effect reaches the 90% level. Read a high IC90 as weaker potency. For orientation: CC50 means the concentration giving 50% cytotoxicity. The term Ki denotes a dissociation constant, usually derived from enzyme kinetics or from competition with a known ligand. A word on the Kd: it is the free concentration of one partner at which half of the binding sites on the other are occupied at equilibrium, for simple one-to-one binding.
